Reference: ChEMBL document CHEMBL2151038, “Synthesis, characterization and biological evaluation of some novel 2,4-thiazolidinediones as potential cytotoxic, antimicrobial and antihyperglycemic agents” (Bioorg Med Chem Lett, 2012)
In brackets after ≈: the same amount, converted by molar mass.

Tests used:
Klebsiella pneumoniae = experiment: Antibacterial activity against Klebsiella pneumoniae NCIM 5082 after 24 hrs by NCCLS agar well diffusion method; assay type: functional; details: NCIM 5082, 24 h
Procedure, shortened: (§1)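 Nutrient agar seeded with 0.1 mL bacterial suspension (10⁵ CFU/mL in 0.85% saline). 6 mm wells filled with 0.1 mL compound. Plates in triplicate, 37 ± 0.5 °C for 24 h. MIC = lowest concentration giving complete growth inhibition.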

Proteus vulgaris = experiment: Antibacterial activity against Proteus vulgaris NCIM 2813 after 24 hrs by NCCLS agar well diffusion method; assay type: functional; details: NCIM 2813, 24 h; procedure, shortened: as §1
Aspergillus oryzae = experiment: Antifungal activity against Aspergillus oryzae NCIM 643 after 48 hrs by NCCLS agar well diffusion method; assay type: functional; details: NCIM 643, 48 h
Procedure, shortened: (§2)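 Spore suspensions in sterile distilled water adjusted to 10⁶ CFU/mL, 0.1 mL spread on potato-dextrose agar. 6 mm wells received 0.1 mL compound in 1% DMSO (final 16–512 µg/mL). Controls: 1% DMSO and ketoconazole (16 µg/mL). Triplicate plates, 48 h at 28 ± 0.2 °C. MIC = lowest concentration completely inhibiting growth.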

Staphylococcus aureus = experiment: Antibacterial activity against Staphylococcus aureus NCIM 2079 after 24 hrs by NCCLS agar well diffusion method; assay type: functional; details: NCIM 2079, 24 h; procedure, shortened: as §1
Escherichia coli = experiment: Antibacterial activity against Escherichia coli NCIM 2065 after 24 hrs by NCCLS agar well diffusion method; assay type: functional; details: NCIM 2065, 24 h; procedure, shortened: as §1
Bacillus subtilis = experiment: Antibacterial activity against Bacillus subtilis NCIM 2063 after 24 hrs by NCCLS agar well diffusion method; assay type: functional; details: NCIM 2063, 24 h; procedure, shortened: as §1
Bacillus pumilus = experiment: Antibacterial activity against Bacillus pumilus NCIM 2327 after 24 hrs by NCCLS agar well diffusion method; assay type: functional; details: NCIM 2327, 24 h; procedure, shortened: as §1
Penicillium chrysogenum = experiment: Antifungal activity against Penicillium chrysogenum NCIM 738 after 48 hrs by NCCLS agar well diffusion method; assay type: functional; details: NCIM 738, 48 h; procedure, shortened: as §2
Aspergillus niger = experiment: Antifungal activity against Aspergillus niger NCIM 548 after 48 hrs by NCCLS agar well diffusion method; assay type: functional; details: NCIM 548, 48 h; procedure, shortened: as §2
Candida albicans = experiment: Antifungal activity against Candida albicans NCIM 3102 after 48 hrs by NCCLS agar well diffusion method; assay type: functional; details: NCIM 3102, 48 h; procedure, shortened: as §2
Pseudomonas aeruginosa = experiment: Antibacterial activity against Pseudomonas aeruginosa NCIM 2036 after 24 hrs by NCCLS agar well diffusion method; assay type: functional; details: NCIM 2036, 24 h; procedure, shortened: as §1
Rattus norvegicus [1] = experiment: Antihyperglycemic activity in streptozotocin-induced type 2 diabetic Wistar albino rat assessed as reduction in plasma glucose level at 50 mg/kg, po by glucometer; assay type: functional
Procedure, shortened: (§3)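 Wistar albino rats of either sex, 150–200 g, fasted 16 h. Diabetes induced by nicotinamide 150 mg/kg, then STZ 65 mg/kg in citrate buffer pH 4.5. Glucose confirmed after 48 h. Groups of six. Oral dosing as 0.25% sodium CMC suspension at 10, 30 or 50 mg/kg. Rosiglitazone was the reference. Retro-orbital plasma glucose measured by glucometer before dosing and at 1, 2, 4, 6, 8, 12 and 24 h. Results as mean ± SEM, compared by ANOVA, t-test and Dunnett's test.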

Micrococcus luteus = experiment: Antibacterial activity against Micrococcus luteus NCIM 2155 after 24 hrs by NCCLS agar well diffusion method; assay type: functional; details: NCIM 2155, 24 h; procedure, shortened: as §1
[2] = Toxicity in mouse assessed as changes in vital functions; assay type: organism-based; details: in vivo
Artemia salina = experiment: Cytotoxicity in brine shrimps larvae assessed as mortality after 24 hrs; assay type: functional; details: read-out: ED50 (the source's name)
Procedure, shortened: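 Artemia salina nauplii hatched 38 h under constant aeration in sterile brine (sea salt 38 g/L, pH 8.5 with 1 N NaOH). Ten nauplii per vial were exposed to a range of compound concentrations at 37 °C for 24 h under incandescent light, alongside vehicle-treated controls. Survivors were counted, % lethality was taken from mean survivors versus control, and ED50 came from probit analysis.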

Rattus norvegicus [3] = experiment: Antihyperglycemic activity in po dosed streptozotocin-induced type 2 diabetic Wistar albino rat assessed as reduction in plasma glucose level by glucometer; assay type: functional, organism-based; procedure, shortened: as §3
Rattus norvegicus [4] = experiment: Antihyperglycemic activity in streptozotocin-induced type 2 diabetic Wistar albino rat assessed as reduction in plasma glucose level at 10 mg/kg, po by glucometer; assay type: functional; procedure, shortened: as §3
Rattus norvegicus [5] = experiment: Antihyperglycemic activity in streptozotocin-induced type 2 diabetic Wistar albino rat assessed as reduction in plasma glucose level at 30 mg/kg, po by glucometer; assay type: functional; procedure, shortened: as §3

| SMILES | MIC (Klebsiella pneumoniae) [µg/mL] | MIC (Proteus vulgaris) [µg/mL] | MIC (Aspergillus oryzae) [µg/mL] | MIC (Staphylococcus aureus) [µg/mL] | MIC (Escherichia coli) [µg/mL] | MIC (Bacillus subtilis) [µg/mL] | MIC (Bacillus pumilus) [µg/mL] | MIC (Penicillium chrysogenum) [µg/mL] | MIC (Aspergillus niger) [µg/mL] | MIC (Candida albicans) [µg/mL] | MIC (Pseudomonas aeruginosa) [µg/mL] | Activity (Rattus norvegicus [1]) [mg/dL] | MIC (Micrococcus luteus) [µg/mL] | MTD [2] [mg/kg] | EC50 (Artemia salina) [µg/mL] | Activity (Rattus norvegicus [3]) | Activity (Rattus norvegicus [4]) [mg/dL] | Activity (Rattus norvegicus [5]) [mg/dL] |
| --- | --- | --- | --- | --- | --- | --- | --- | --- | --- | --- | --- | --- | --- | --- | --- | --- | --- | --- |
| O=C1NC(=O)/C(=C/c2ccc(/C=C/C(=O)c3ccccc3O)cc2)S1 | 512 (≈ 1460 µM) | 512 (≈ 1460 µM) | 512 (≈ 1460 µM) | 256 (≈ 729 µM) | 256 (≈ 729 µM) | 512 (≈ 1460 µM) | 512 (≈ 1460 µM) | 512 (≈ 1460 µM) | 512 (≈ 1460 µM) | 512 (≈ 1460 µM) | 256 (≈ 729 µM) | 14.44 | 512 (≈ 1460 µM) | 2000 | 41.4 (≈ 118 µM) | Dose-dependent effect |  |  |
| O=C1NC(=O)/C(=C/c2ccc(/C=C/C(=O)c3cc(OCc4ccccc4)cc(OCc4ccccc4)c3)cc2)S1 | 16 (≈ 29.2 µM) | 32 (≈ 58.4 µM) | 16 (≈ 29.2 µM) | 16 (≈ 29.2 µM) | 32 (≈ 58.4 µM) | 16 (≈ 29.2 µM) | 16 (≈ 29.2 µM) | 16 (≈ 29.2 µM) | 16 (≈ 29.2 µM) | 16 (≈ 29.2 µM) | 16 (≈ 29.2 µM) | 30.12 | 16 (≈ 29.2 µM) | 2000 | 26.8 (≈ 49 µM) | Dose-dependent effect | 21.76 | 26.87 |
| O=C1NC(=O)/C(=C/c2ccc(/C=C/C(=O)c3ccc(O)cc3O)cc2)S1 | 256 (≈ 697 µM) | 256 (≈ 697 µM) | 256 (≈ 697 µM) | 256 (≈ 697 µM) | 256 (≈ 697 µM) | 256 (≈ 697 µM) | 256 (≈ 697 µM) | 256 (≈ 697 µM) | 256 (≈ 697 µM) | 256 (≈ 697 µM) | 256 (≈ 697 µM) | 41.67 | 512 (≈ 1390 µM) | 2000 | 49.2 (≈ 134 µM) | Dose-dependent effect | 26.86 | 33.72 |
| Nc1ccc(C(=O)/C=C/c2ccc(/C=C3\SC(=O)NC3=O)cc2)cc1 | 128 (≈ 365 µM) | 256 (≈ 731 µM) | 128 (≈ 365 µM) | 128 (≈ 365 µM) | 128 (≈ 365 µM) | 128 (≈ 365 µM) | 128 (≈ 365 µM) | 256 (≈ 731 µM) | 128 (≈ 365 µM) | 128 (≈ 365 µM) | 64 (≈ 183 µM) | 29.87 | 256 (≈ 731 µM) | 2000 | 28.8 (≈ 82.2 µM) | Dose-dependent effect | 21.34 | 24.72 |
| O=C1NC(=O)/C(=C/c2ccc(/C=C/C(=O)c3cccnc3)cc2)S1 | 128 (≈ 381 µM) | 256 (≈ 761 µM) | 128 (≈ 381 µM) | 128 (≈ 381 µM) | 128 (≈ 381 µM) | 128 (≈ 381 µM) | 128 (≈ 381 µM) | 256 (≈ 761 µM) | 256 (≈ 761 µM) | 128 (≈ 381 µM) | 128 (≈ 381 µM) | 31.81 | 128 (≈ 381 µM) | 2000 | 31.4 (≈ 93.4 µM) | Dose-dependent effect | 19.04 | 27.86 |
| COc1cc([C@@H]2c3cc4c(cc3[C@H](O)[C@H]3COC(=O)[C@H]23)OCO4)cc(OC)c1OC [PODOFILOX] |  |  |  |  |  |  |  |  |  |  |  |  |  |  | 3.61 (≈ 8.71 µM) |  |  |  |
| O=C1NC(=O)/C(=C/c2ccc(/C=C/C(=O)c3cccs3)cc2)S1 | 16 (≈ 46.9 µM) | 64 (≈ 187 µM) | 32 (≈ 93.7 µM) | 32 (≈ 93.7 µM) | 32 (≈ 93.7 µM) | 32 (≈ 93.7 µM) | 16 (≈ 46.9 µM) | 32 (≈ 93.7 µM) | 32 (≈ 93.7 µM) | 32 (≈ 93.7 µM) | 32 (≈ 93.7 µM) | 13.71 | 32 (≈ 93.7 µM) | 2000 | 4 (≈ 11.7 µM) | Dose-dependent effect |  | 11.66 |
| CN(CCOc1ccc(CC2SC(=O)NC2=O)cc1)c1ccccn1 (centres undefined) [ROSIGLITAZONE] |  |  |  |  |  |  |  |  |  |  |  | 12.74 |  |  |  |  | 38.57 | 14.83 |
